This is an account of results in ChEMBL document CHEMBL1132236, “Synthesis and pharmacology of the baclofen homologues 5-amino-4-(4-chlorophenyl)pentanoic acid and the R- and S-enantiomers of 5-amino-3-(4-chlorophenyl)pentanoic acid” (J Med Chem, 1999).

pEC50, pIC50: −log10 of the molar value. Active and inactive are the calls of the source. The calls are words filed in the database; no cut-off is given here.

In test [1] the target is GABA B receptor (Rattus norvegicus, UniProt O88871+Q9Z0U4). The test is described as follows: Displacement of [3H]GABA from Gamma-aminobutyric acid type B receptor. The test is classed as protein-complex assay. Put shortly:
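Rat brain synaptic membranes (male Sprague-Dawley), washed repeatedly in 5 mM Tris-HCl pH 7.1. 0.5 mg protein incubated with 50 nM [3H]GABA plus 20 µM isoguvacine in 50 mM Tris-HCl pH 7.4 with 2.5 mM CaCl2, 45 min at 24 °C. GF/B filtration, scintillation counting.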

For test [2], the species on record is Cavia porcellus. The test is described as follows: The compound was tested for inhibition of electrically evoked muscle contractions in isolated longitudinal guinea pig ileum muscle. The test is classed as functional. In short, it runs like this: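 Guinea pig ileum longitudinal muscle strips with myenteric plexus (Paton–Zar) held in Krebs-bicarbonate gassed 5% CO2/95% O2 at 37 °C. After 60 min equilibration, stimulated at 0.1 Hz, 5 ms, 100 V. Isometric contractions recorded, inhibition taken relative to maximal inhibition. EC50 fitted with Hill equation. 20–30 min recovery between curves. At least four preparations from two animals.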

Test [3] deals with GABA-A receptor; anion channel. The test is described as follows: Inhibition of [3H]muscimol binding to Gamma-aminobutyric acid A (GABA-A) receptor of rat brain membranes. It counts as cell membranes, Membrane. In short, it runs like this:
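Male Sprague-Dawley rat brain synaptic membranes, washed repeatedly, resuspended at 1 mg/mL in 50 mM Tris-HCl pH 7.4. Incubated with 10 nM [3H]muscimol for 1 h at 20 °C, competitor 10^-10 to 10^-3 M. Nonspecific binding defined with 1 mM GABA. GF/B filtration, liquid scintillation counting.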

Test [4] is filed under the species Cavia porcellus. The test is described as follows: Sensitivity towards CGP-35348 in isolated longitudinal guinea pig ileum muscle; Sensitive. It counts as functional.
Test [5] is filed under the species Cavia porcellus. The test is described as follows: Sensitivity towards CGP-35348 in isolated longitudinal guinea pig ileum muscle; sensitive. It counts as functional.

Chain of GABA B receptor (Q9Z0U4 whole entry): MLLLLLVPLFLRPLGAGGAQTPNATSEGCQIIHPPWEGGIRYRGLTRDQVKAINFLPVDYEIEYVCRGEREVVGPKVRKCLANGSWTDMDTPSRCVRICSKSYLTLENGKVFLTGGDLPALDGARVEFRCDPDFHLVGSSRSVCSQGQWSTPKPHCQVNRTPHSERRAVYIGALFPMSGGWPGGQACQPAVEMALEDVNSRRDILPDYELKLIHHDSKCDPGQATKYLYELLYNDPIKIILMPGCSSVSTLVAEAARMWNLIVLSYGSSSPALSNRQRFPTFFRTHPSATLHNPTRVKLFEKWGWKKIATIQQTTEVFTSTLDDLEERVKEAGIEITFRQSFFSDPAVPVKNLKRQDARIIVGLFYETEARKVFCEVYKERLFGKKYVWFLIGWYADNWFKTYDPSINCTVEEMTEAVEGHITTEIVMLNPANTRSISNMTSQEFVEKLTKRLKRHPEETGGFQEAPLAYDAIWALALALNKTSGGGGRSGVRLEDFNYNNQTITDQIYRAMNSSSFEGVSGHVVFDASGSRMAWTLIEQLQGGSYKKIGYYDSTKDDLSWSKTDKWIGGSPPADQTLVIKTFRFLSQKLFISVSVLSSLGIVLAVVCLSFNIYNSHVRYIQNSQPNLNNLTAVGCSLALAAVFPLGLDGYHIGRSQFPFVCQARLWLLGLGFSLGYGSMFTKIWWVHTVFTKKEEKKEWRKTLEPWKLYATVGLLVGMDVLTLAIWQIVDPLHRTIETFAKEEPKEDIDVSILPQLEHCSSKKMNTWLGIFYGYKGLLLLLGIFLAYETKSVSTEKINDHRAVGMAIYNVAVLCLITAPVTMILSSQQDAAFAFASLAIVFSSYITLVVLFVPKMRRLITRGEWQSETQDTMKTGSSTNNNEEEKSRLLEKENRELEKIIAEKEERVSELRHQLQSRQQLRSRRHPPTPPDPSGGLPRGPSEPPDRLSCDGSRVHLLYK
Chain of GABA B receptor (O88871 whole entry): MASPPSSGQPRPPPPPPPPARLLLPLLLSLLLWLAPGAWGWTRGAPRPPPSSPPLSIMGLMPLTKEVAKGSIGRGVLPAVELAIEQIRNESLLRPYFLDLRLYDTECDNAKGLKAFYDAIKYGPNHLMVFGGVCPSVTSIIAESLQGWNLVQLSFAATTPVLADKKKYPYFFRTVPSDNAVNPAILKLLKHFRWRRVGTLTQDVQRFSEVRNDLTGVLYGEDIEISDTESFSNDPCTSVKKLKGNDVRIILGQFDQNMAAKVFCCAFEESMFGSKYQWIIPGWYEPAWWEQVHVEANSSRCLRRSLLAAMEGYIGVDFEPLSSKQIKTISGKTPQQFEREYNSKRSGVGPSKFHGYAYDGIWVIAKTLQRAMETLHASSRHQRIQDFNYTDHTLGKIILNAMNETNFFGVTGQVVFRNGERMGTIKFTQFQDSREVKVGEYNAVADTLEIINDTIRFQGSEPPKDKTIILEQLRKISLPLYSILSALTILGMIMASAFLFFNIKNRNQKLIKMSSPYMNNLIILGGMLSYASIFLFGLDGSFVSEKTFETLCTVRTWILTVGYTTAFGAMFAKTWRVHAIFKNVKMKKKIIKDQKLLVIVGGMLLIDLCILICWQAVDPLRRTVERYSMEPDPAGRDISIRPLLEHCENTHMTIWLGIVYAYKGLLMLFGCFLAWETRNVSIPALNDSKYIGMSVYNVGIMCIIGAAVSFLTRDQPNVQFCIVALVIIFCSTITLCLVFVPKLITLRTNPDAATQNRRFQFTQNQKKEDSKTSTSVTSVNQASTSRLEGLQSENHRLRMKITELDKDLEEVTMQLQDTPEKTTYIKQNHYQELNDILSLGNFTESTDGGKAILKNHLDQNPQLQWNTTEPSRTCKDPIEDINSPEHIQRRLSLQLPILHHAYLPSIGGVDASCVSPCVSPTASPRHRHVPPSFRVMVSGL

Broadly, the pIC50 is −log10 of the IC50, conventionally taken in molar units. A high value points to a small IC50. As a reminder, the pEC50 is the negative decadic logarithm of the EC50, by convention in mol/L. A lower pEC50 goes with a large EC50. In the case of `NCC[C@H](CC(=O)O)c1ccc(Cl)cc1`, the negative logarithm of the IC50 (pIC50) in test [1] was 5.13; in test [3] it was under 4.00. In test [2], this compound gave a pEC50 of 4.96. In addition, the Sensitivity result in test [4] was “inactive”.

In turn, `NC[C@H](CC(=O)O)c1ccc(Cl)cc1` [ARBACLOFEN] had a pEC50 in test [2] of 4.96. The pIC50 in test [3] is under 4.00. Also, the Sensitivity result in test [4] is “Active”.

Compound `NC[C@@H](CC(=O)O)c1ccc(Cl)cc1` showed a pEC50 in test [2] of 2.48. Moreover, the pIC50 in test [3] is under 4.00.

`NCC(CCC(=O)O)c1ccc(Cl)cc1` (stereo unspecified): the negative-log IC50 (pIC50) was under 6.85 in test [1] and under 4.00 in test [3]. This compound had a pEC50 in test [2] of under 2.52.

Turning to `NCC[C@@H](CC(=O)O)c1ccc(Cl)cc1`, in test [5], the Sensitivity result is “inactive”. Moreover, the negative-log IC50 (pIC50) is under 6.85 in test [1] and under 4.00 in test [3]. Moreover, the pEC50 in test [2] is 3.51.
